Laboratory results as given in ChEMBL document CHEMBL2440107, “Quinazolino linked 4β-amidopodophyllotoxin conjugates regulate angiogenic pathway and control breast cancer cell proliferation” (Bioorg Med Chem, 2013).
Activity calls are given as the source filed them. The calls are words filed in the database; no cut-off is given here.

Columns and labels:
[1] = system: MCF7; test: Cell cycle arrest in human MCF7 cells assessed as accumulation at G0 phase at 4 uM after 24 hrs by propidium iodide staining-based flow cytometric analysis (reference value: 3%); format: functional
[2] = system: MCF7; test: Cell cycle arrest in human MCF7 cells assessed as accumulation at G1 phase at 4 uM after 24 hrs by propidium iodide staining-based flow cytometric analysis (reference value: 77%); format: functional
[3] = system: MCF7; test: Cell cycle arrest in human MCF7 cells assessed as accumulation at S phase at 4 uM after 24 hrs by propidium iodide staining-based flow cytometric analysis (reference value: 5%); format: functional
[4] = system: MCF7; test: Cell cycle arrest in human MCF7 cells assessed as accumulation at G2/M phase at 4 uM after 24 hrs by propidium iodide staining-based flow cytometric analysis (reference value: 15%); format: functional
[5] = system: MDA-MB-231; test: Cytotoxicity against human MDA-MB-231 cells assessed as cell viability at 0.5 to 32 uM after 24 hrs by MTT assay; format: functional, cell-based
Outline: (§1)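 Cells seeded at 10,000/well, incubated overnight, then exposed 24 h to 0.5–32 µM, etoposide as standard. MTT added, 2 h at 37 °C; formazan solubilised in extraction buffer, OD read at 570 nm; percent viability determined. Triplicates, Student t-test.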

[6] = system: MCF7; test: Antiangiogenic activity in human MCF7 cells assessed as downregulation of VEGF-A protein expression at 4 uM after 24 hrs by Western blotting analysis; format: functional, cell-based
[7] = system: MCF7; test: Antiangiogenic activity in human MCF7 cells assessed as upregulation of STAT1 protein expression at 4 uM after 24 hrs by Western blotting analysis; format: functional, cell-based
[8] = system: MCF7; test: Cytotoxicity against human MCF7 cells assessed as cell viability at 0.5 to 32 uM after 24 hrs by MTT assay; format: functional, cell-based; outline: as §1
[9] = system: MCF7; test: Antimitotic activity in human MCF7 cells assessed as upregulation of cyclin B1 protein expression at 4 uM after 24 hrs by Western blotting analysis; format: functional, cell-based
[10] = system: MCF7; test: Antiangiogenic activity in human MCF7 cells assessed as downregulation of STAT3 protein expression at 4 uM after 24 hrs by Western blotting analysis; format: functional, cell-based
[11] = system: MCF7; test: Antimitotic activity in human MCF7 cells assessed as downregulation of Cdk1 protein expression at 4 uM after 24 hrs by Western blotting analysis; format: functional, cell-based
[12] = system: MCF7; test: Antiangiogenic activity in human MCF7 cells assessed as effect on AKT1 protein expression at 4 uM after 24 hrs by Western blotting analysis; format: functional, cell-based
[13] = system: MCF7; test: Antiangiogenic activity in human MCF7 cells assessed as downregulation of AKT phosphorylation at Ser473 at 4 uM after 24 hrs by Western blotting analysis; format: functional, cell-based
[14] = system: MCF7; test: Antiinvasive activity in human MCF7 cells assessed as downregulation of alphaVbeta3 integrin protein expression at 4 uM after 24 hrs by Western blot analysis; format: functional, cell-based
[15] = system: MCF7; test: Induction of apoptosis in human MCF7 cells assessed as upregulation of caspase-9 protein expression at 4 uM after 24 hrs by Western blotting analysis; format: functional, cell-based
[16] = system: HUVEC; test: Cytotoxicity against HUVEC assessed as cell viability at 1 uM after 6 hrs by MTT assay; format: cell-based; conditions: human
Outline: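 HUVEC at 10,000 cells/well exposed for 6 h across 0.5–32 µM; percent viability plotted, etoposide as standard. Triplicates, Student t-test.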

[17] = system: PANC-1; test: Cytotoxicity against human PANC1 cells assessed as cell viability at 0.5 to 32 uM after 24 hrs by MTT assay; format: functional, cell-based; outline: as §1
[18] = system: MCF7; test: Antiangiogenic activity in human MCF7 cells assessed as downregulation of phosphorylated ERK1/2 protein expression at 4 uM after 24 hrs by Western blotting analysis; format: functional, cell-based
[19] = system: MCF7; test: Induction of apoptosis in human MCF7 cells assessed as upregulation of cytochrome-c protein expression in cytosol at 4 uM after 24 hrs by Western blotting analysis; format: functional, cell-based
[20] = system: MCF7; test: Antimitotic activity in human MCF7 cells assessed as upregulation of p53 protein expression at 4 uM after 24 hrs by Western blotting analysis; format: functional, cell-based
[21] = system: MCF7; test: Antiangiogenic activity in human MCF7 cells assessed as downregulation of ERK1/2 protein expression at 4 uM after 24 hrs by Western blotting analysis; format: functional, cell-based
[22] = system: HUVEC; test: Antiangiogenic activity in HUVEC assessed as inhibition of VEGF-A-induced tube formation at 1 uM after 6 hrs by inverted microscopic analysis; format: functional, cell-based; conditions: Homo sapiens
Outline: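 HUVEC (ECM medium, 5% FBS, 1% ECGS) seeded at 5×10^3 cells/well on EC matrix solidified at 37 °C, grown 12 h in endothelial growth media, then treated at 1 µM final for about 6 h. Tube formation examined by inverted microscopy. Etoposide as reference.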

[23] = system: MCF7; test: Disruption of mitochondrial membrane potential in human MCF7 cells at 4 uM after 24 hrs by JC-1 dye-based fluorescence assay; format: functional, cell-based
Outline: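 MCF-7 cells exposed 24 h at 4 µM, etoposide as reference, then stained with 2.5 µM JC-1 for 20 min at room temperature. Fluorescence imaging: red J-aggregates indicate intact potential, green monomers indicate loss, read as red-to-green shift.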

Row | SMILES | Activity [1] | Activity [2] | Activity [3] | Activity [4] | Activity [5] | Activity [6] | Activity [7] | Activity [8] | Activity [9] | Activity [10] | Activity [11] | Activity [12] | Activity [13] | Activity [14] | Activity [15] | Activity [16] | Activity [17] | Activity [18] | Activity [19] | Activity [20] | also measured
1 | COc1cc([C@@H]2c3cc4c(cc3[C@@H](NC(=O)CCCCOc3ccc5nc(C)n(-c6ccc(Cl)c(Cl)c6)c(=O)c5c3)[C@H]3COC(=O)[C@H]23)OCO4)cc(OC)c1OC | 12% | 49% | 5% | 34% |  |  |  |  |  |  |  |  |  |  |  |  |  |  |  |  | 
2 | COc1cc([C@@H]2c3cc4c(cc3[C@@H](NC(=O)CCCCOc3ccc5nc(C)n(-c6cc(OC)c(OC)c(OC)c6)c(=O)c5c3)[C@H]3COC(=O)[C@H]23)OCO4)cc(OC)c1OC | 10% | 51% | 5% | 35% |  |  |  |  |  |  |  |  |  |  |  |  |  |  |  |  | 
3 | COc1ccc(-n2c(C)nc3ccc(OCCCCCC(=O)N[C@@H]4c5cc6c(cc5[C@@H](c5cc(OC)c(OC)c(OC)c5)[C@H]5C(=O)OC[C@@H]54)OCO6)cc3c2=O)cc1 | 8% | 47% | 4% | 41% | Active | Active | Active | Active | Active | Active | Active | inactive | Active | Active | Active | Non-toxic | Active | Active | Active | Active | Activity [21]: Active
4 | COc1cc([C@@H]2c3cc4c(cc3[C@@H](NC(=O)CCCCCOc3ccc5nc(C)n(-c6ccc(Cl)c(Cl)c6)c(=O)c5c3)[C@H]3COC(=O)[C@H]23)OCO4)cc(OC)c1OC | 10% | 45% | 5% | 40% | Active | Active | Active | Active | Active | Active | Active | inactive | Active | Active | Active | Non-toxic | Active | Active | Active | Active | inhibition [22]: Active; Activity [21]: Active; Activity [23]: Active
5 | COc1cc([C@@H]2c3cc4c(cc3[C@@H](NC(=O)CCCCCOc3ccc5nc(C)n(-c6ccc(F)cc6)c(=O)c5c3)[C@H]3COC(=O)[C@H]23)OCO4)cc(OC)c1OC | 14% | 37% | 4% | 45% | Active | Active | Active | Active | Active | Active | Active | inactive | Active | Active | Active | Non-toxic | Active | Active | Active | Active | inhibition [22]: Active; Activity [21]: Active; Activity [23]: Active
6 | COc1ccc(-n2c(C)nc3ccc(OCCCCC(=O)N[C@@H]4c5cc6c(cc5[C@@H](c5cc(OC)c(OC)c(OC)c5)[C@H]5C(=O)OC[C@@H]54)OCO6)cc3c2=O)cc1 | 7% | 44% | 10% | 39% |  |  |  |  |  |  |  |  |  |  |  |  |  |  |  |  | 
7 | COc1cc(OC)cc(-n2c(C)nc3ccc(OCCCCC(=O)N[C@@H]4c5cc6c(cc5[C@@H](c5cc(OC)c(OC)c(OC)c5)[C@H]5C(=O)OC[C@@H]54)OCO6)cc3c2=O)c1 | 6% | 49% | 6% | 39% |  |  |  |  |  |  |  |  |  |  |  |  |  |  |  |  | 
8 | COc1cc(OC)cc(-n2c(C)nc3ccc(OCCCCCC(=O)N[C@@H]4c5cc6c(cc5[C@@H](c5cc(OC)c(OC)c(OC)c5)[C@H]5C(=O)OC[C@@H]54)OCO6)cc3c2=O)c1 | 9% | 49% | 5% | 37% |  |  |  |  |  |  |  |  |  |  |  |  |  |  |  |  | 
9 | COc1cc([C@@H]2c3cc4c(cc3[C@@H](NC(=O)CCCCOc3ccc5nc(C)n(-c6ccc([N+](=O)[O-])cc6)c(=O)c5c3)[C@H]3COC(=O)[C@H]23)OCO4)cc(OC)c1OC | 5% | 51% | 5% | 40% |  |  |  |  |  |  |  |  |  |  |  |  |  |  |  |  | 
10 | COc1cc([C@@H]2c3cc4c(cc3[C@@H](NC(=O)CCCCCOc3ccc5nc(C)n(-c6cc(OC)c(OC)c(OC)c6)c(=O)c5c3)[C@H]3COC(=O)[C@H]23)OCO4)cc(OC)c1OC | 7% | 50% | 5% | 39% |  |  |  |  |  |  |  |  |  |  |  |  |  |  |  |  | 
11 | COc1cc([C@@H]2c3cc4c(cc3[C@@H](NC(=O)CCCCOc3ccc5nc(C)n(-c6ccc(F)cc6)c(=O)c5c3)[C@H]3COC(=O)[C@H]23)OCO4)cc(OC)c1OC | 8% | 49% | 5% | 38% |  |  |  |  |  |  |  |  |  |  |  |  |  |  |  |  | 
12 | COc1cc([C@@H]2c3cc4c(cc3[C@@H](O[C@@H]3O[C@@H]5CO[C@@H](C)O[C@H]5[C@H](O)[C@H]3O)[C@H]3COC(=O)[C@H]23)OCO4)cc(OC)c1O [ETOPOSIDE] | 9% | 18% | 6% | 67% |  |  |  |  |  |  |  |  |  | Active | Active | Non-toxic |  |  | Active |  | Activity [23]: Active
13 | COc1cc([C@@H]2c3cc4c(cc3[C@@H](NC(=O)CCCCCOc3ccc5nc(C)n(-c6ccc([N+](=O)[O-])cc6)c(=O)c5c3)[C@H]3COC(=O)[C@H]23)OCO4)cc(OC)c1OC | 5% | 49% | 5% | 41% | Active | Active | Active | Active | Active | Active | Active | inactive | Active | Active | Active | Non-toxic | Active | Active | Active | Active | Activity [21]: Active
